High-throughput results deposited in PubChem by several laboratories.
A selection: hits, their analogues and other compounds. The true share with any hit is near 3%.
Tn7 DDE FP: disrupts Tn7 cyclic peptide binding to fibrin D-Dimer-E complex. P02675. FP displacement of FITC-Tn7 peptide from fibrin DD(E); 0% = median of compound wells per plate. inhibition, % at 8.3 µM. 370,000 compounds, 0.13% hits;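 active means inhibition above the mean of compounds falling within the control limits plus 3 SD of them, cut at about 14% in these data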;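 further: 0% = plate median of compound wells and 100% = 10 µM Aha-Tn7 peptide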
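Assay system: Human fibrin DD(E) protein | Medium: Tris buffer with calcium and detergent, pH 7.8 | Reagent: 0.1 µM fluorescent Tn7 | Compound dosing: Single point at 8.3 µM | Times: 10 min preincubation, 3 h with tracer, room temperature | Detection: Fluorescence polarization of the labelled Tn7 tracer | Controls: Aha-Tn7 high control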
PLC-beta3 inh: inhibitors of human phospholipase C beta3. 370,000 compounds, 0.18% hits. Purified PLC-beta3, fluorogenic substrate, fluorescence. Q01970. inhibition, % at 12.2 µM; in the data active means inhibition above about 11%;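 further: 0% = median of compound wells on plate and 100% = full blocker control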
Tn6 DDE FP: disrupts Tn6 cyclic peptide binding to fibrin D-Dimer-E complex; P02675; Fibrin DD(E) TRITC-Tn6 fluorescence polarization displacement; inhibition, % at 8.3 µM; 370,000 compounds, 0.21% hits;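 active means inhibition above a per-campaign cutoff: mean of compounds within control limits plus 3 SD, cut at about 15% in these data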;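 further: 0% = median of all compound wells on the plate and 100% = blocking peptide control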
CendR NRP1 mod: modulators of CendR peptide binding to human neuropilin-1; FAM-RPARPAR peptide binding to NRP-1, fluorescence polarization; inhibition, % at 25 µM; 360,000 compounds, 0.85% hits; AID 602438;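 active means inhibition or corrected inhibition above about 18%, plus a signal ratio from 0.5 to 1.5, limit read from the data, passing the limit was not always enough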
Target sequence (O14786 whole entry, looked up): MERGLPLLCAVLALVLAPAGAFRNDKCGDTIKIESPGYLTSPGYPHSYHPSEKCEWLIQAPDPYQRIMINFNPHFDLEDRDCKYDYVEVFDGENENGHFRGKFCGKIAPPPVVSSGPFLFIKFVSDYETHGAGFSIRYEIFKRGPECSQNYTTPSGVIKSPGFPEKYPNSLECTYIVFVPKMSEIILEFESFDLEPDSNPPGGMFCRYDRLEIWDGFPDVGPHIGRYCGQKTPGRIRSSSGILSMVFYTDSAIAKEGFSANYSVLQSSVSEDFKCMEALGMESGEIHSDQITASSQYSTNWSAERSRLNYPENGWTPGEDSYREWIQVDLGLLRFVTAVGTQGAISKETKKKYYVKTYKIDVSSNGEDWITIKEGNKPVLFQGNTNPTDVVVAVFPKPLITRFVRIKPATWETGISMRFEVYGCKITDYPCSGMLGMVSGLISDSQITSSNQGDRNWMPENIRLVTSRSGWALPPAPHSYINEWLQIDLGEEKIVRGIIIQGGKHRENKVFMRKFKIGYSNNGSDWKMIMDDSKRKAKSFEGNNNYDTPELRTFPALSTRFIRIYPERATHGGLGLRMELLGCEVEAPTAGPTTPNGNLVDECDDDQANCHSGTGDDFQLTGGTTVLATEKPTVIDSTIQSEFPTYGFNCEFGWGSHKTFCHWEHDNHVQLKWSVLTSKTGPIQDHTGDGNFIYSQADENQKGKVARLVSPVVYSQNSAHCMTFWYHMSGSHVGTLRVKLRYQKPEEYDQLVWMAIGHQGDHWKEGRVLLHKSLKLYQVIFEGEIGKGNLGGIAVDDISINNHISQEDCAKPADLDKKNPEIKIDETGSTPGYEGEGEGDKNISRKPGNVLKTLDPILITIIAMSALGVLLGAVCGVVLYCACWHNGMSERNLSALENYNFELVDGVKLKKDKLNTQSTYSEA
PLC-gamma1 inh: blocks human PLC-gamma1 enzyme activity | P19174 | 370,000 compounds, 0.84% hits | inhibition, % at 12.2 µM | purified PLC-gamma1, fluorogenic substrate, fluorescence; in the data active means inhibition above about 9.5%
KLK7 zymogen act: activates the human kallikrein-7 zymogen; P49862; purified proKLK7, EDANS-DABCYL substrate fluorescence; 100% is mature enzyme control, 0% vehicle; activation, % at 7 µM; 370,000 compounds, 0.9% hits; AID 652039;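 active means activation above the mean of all tested compounds plus 3 SD, computed per campaign excluding outliers beyond control limits, cut at about 13% in these data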
Starred values were filed as active, the others as inactive.

What do the screens show for `Cc1ccccc1NC(=O)CNC(=O)c1ccc(C(F)(F)F)cc1`?
Tn7 DDE FP: -6; PLC-beta3 inh: -1; Tn6 DDE FP: -5; CendR NRP1 mod: 7; PLC-gamma1 inh: -3; KLK7 zymogen act: 0

Results for CC1(c2ccccc2)CC(C)(C)n2c(O)c(C3=NC(=S)NC3=O)c3cccc1c32 (stereo unspecified) ?
Tn7 DDE FP: -5; PLC-beta3 inh: -2; Tn6 DDE FP: 0; CendR NRP1 mod: 26*; PLC-gamma1 inh: 3; KLK7 zymogen act: 0

What do the screens show for `CCCCCCCCNC(=O)C1CSCCS(=O)(=O)N1Cc1ccccc1` (stereo unspecified)?
Tn7 DDE FP: 0; PLC-beta3 inh: 4; Tn6 DDE FP: 0; PLC-gamma1 inh: 0; KLK7 zymogen act: 1

Results for O=C(OCC(=O)C12CC3CC(CC(C3)C1)C2)c1ccccn1 ?
Tn7 DDE FP: 1; PLC-beta3 inh: -1; Tn6 DDE FP: 3; CendR NRP1 mod: 8; PLC-gamma1 inh: 5; KLK7 zymogen act: 0

What do the screens show for `O=C(CCCc1ccccc1)Nc1cccnc1Cl`?
Tn7 DDE FP: -5; PLC-beta3 inh: 12*; Tn6 DDE FP: -2; CendR NRP1 mod: -7; PLC-gamma1 inh: 3; KLK7 zymogen act: -1

How did CC(=O)Nc1ccc(NC(=O)COC(=O)C2CCCCC2)cc1 do in these assays?
Tn7 DDE FP: -2; PLC-beta3 inh: -1; Tn6 DDE FP: 7; CendR NRP1 mod: 24*; PLC-gamma1 inh: 0; KLK7 zymogen act: 0

How did COC(=O)CNC(=O)C(NC(=O)OCc1ccccc1)C(C)C (stereo unspecified) do in these assays?
Tn7 DDE FP: 5; PLC-beta3 inh: 1; Tn6 DDE FP: -1; CendR NRP1 mod: 8; PLC-gamma1 inh: -1; KLK7 zymogen act: 0

What do the screens show for `COc1ccc([N+](=O)[O-])cc1NS(=O)(=O)c1ccccc1`?
Tn7 DDE FP: 4; PLC-beta3 inh: 4; Tn6 DDE FP: -1; CendR NRP1 mod: -1; PLC-gamma1 inh: 1; KLK7 zymogen act: 0

How did Cc1cc(-c2ccc(F)cc2)nc2cc(C(N)=O)nn12 do in these assays?
Tn7 DDE FP: -3; PLC-beta3 inh: -447; Tn6 DDE FP: -8; CendR NRP1 mod: 26*; PLC-gamma1 inh: -466; KLK7 zymogen act: 9

Results for Clc1cccc(-c2cccc3nccn23)c1 ?
Tn7 DDE FP: -7; PLC-beta3 inh: inactive; Tn6 DDE FP: 4; CendR NRP1 mod: 2; PLC-gamma1 inh: inactive; KLK7 zymogen act: 8

How did CCOc1ccc(Cl)cc1C(c1c(C)[nH][nH]c1=O)c1c(C)[nH][nH]c1=O do in these assays?
Tn7 DDE FP: 5; PLC-beta3 inh: -16; Tn6 DDE FP: -1; CendR NRP1 mod: -4; PLC-gamma1 inh: -5; KLK7 zymogen act: 0

What do the screens show for `Cc1ccc(N2C(=O)NC(NS(=O)(=O)c3ccccc3)(C(F)(F)F)C2=O)cc1` (stereo unspecified)?
Tn7 DDE FP: 5; PLC-beta3 inh: -3; Tn6 DDE FP: -3; CendR NRP1 mod: 26*; PLC-gamma1 inh: -2; KLK7 zymogen act: 0

Results for Cc1cc(C)cc(C(=O)Nc2nc3ccccc3[nH]2)c1 ?
Tn7 DDE FP: -2; PLC-beta3 inh: -9; Tn6 DDE FP: 3; CendR NRP1 mod: 14; PLC-gamma1 inh: 2; KLK7 zymogen act: 0

What do the screens show for `OC(COc1ccc(Cl)cc1)CN1CCCCC1` (stereo unspecified)?
Tn7 DDE FP: -3; PLC-beta3 inh: 0; Tn6 DDE FP: 1; CendR NRP1 mod: 4; PLC-gamma1 inh: -2; KLK7 zymogen act: -1

Results for COc1ccc(/C=C2\SC(=S)N(N3C(=O)CCC3=O)C2=O)cc1O ?
Tn7 DDE FP: 6; PLC-beta3 inh: -8; Tn6 DDE FP: -6; CendR NRP1 mod: 36*; PLC-gamma1 inh: -5; KLK7 zymogen act: 1
